Decrease data for 34 compounds are collected here from ChEMBL document CHEMBL1125415, “Antihyperglycemic activity of novel substituted 3H-1,2,3,5-oxathiadiazole 2-oxides” (1992).

Molecules are shown by their SMILES. A value given as a limit tells only on which side of the number the result lay.

For test [1], the system named is Mus musculus. Nature of the test: Antihyperglycemic activity in mice at a dose of 20 mg/kg. The format is functional. In a few lines:
(§1)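 Diabetic db/db mice, after exclusion of the five most extreme baseline glucose values, randomized into groups of equal mean plasma glucose, 4-6 per group. Oral dosing in 2% Tween 80/saline on afternoons of days 1-3 (fed), and day 4 after 3 h fast. Plasma glucose at 2 and 4 h post-dose; mean expressed as % change from day-1 baseline versus vehicle; ANOVA with one-sided Dunnett's test.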

For test [2], the system named is Mus musculus. Nature of the test: Antihyperglycemic activity in mice at a dose of 100 mg/kg. The format is functional. The method, boiled down: as §1

As for `O=S1NC(Cc2cccc(Cl)c2)=NO1` (stereo not given), the Decrease with Mus musculus [1] was less than -15%; in the test on Mus musculus [2], -40%.

`Cc1ccc2occ(CC3=NOS(=O)N3)c2c1` (stereo not given): the values for the Decrease in the test on Mus musculus [1] and in the test on Mus musculus [2] were less than -15% and -42%, respectively.

On to `O=S1NC(CC2=Cc3ccccc3CC2)=NO1` (stereo not given), for which the Decrease with Mus musculus [1] is -23%; in the test with Mus musculus [2], -53%.

As to `O=S1NC(CC2=C(Cl)c3ccccc3CC2)=NO1` (stereo not given), in the test on Mus musculus [1], the Decrease was -27%.

`O=S1NC(Cc2ccc3ccccc3c2)=NO1` (stereo not given): the Decrease in the test on Mus musculus [1] is listed as -37%; in the test with Mus musculus [2] it was -63%. The like results for `O=S1NC(Cc2cc3ccccc3s2)=NO1` (stereo not given) were, in that order, less than -15% and -42%. The corresponding values for `CC1(COc2ccc(CC3SC(=O)NC3=O)cc2)CCCCC1` (stereo not given) [CIGLITAZONE] are less than -15% and -29%. For the compound `O=S1NC(Cc2cccc(C(F)(F)F)c2)=NO1` (stereo not given), the figures for the Decrease in the test on Mus musculus [1] and with Mus musculus [2] were less than -15% and -34%, respectively. The like results for `O=S1NC(Cc2ccc(OCCc3ccccc3)cc2)=NO1` (stereo not given) were, in that order, less than -15% and -56%. On to `O=S1NC(CC2CCc3ccccc3C2)=NO1` (stereo not given), for which the figures for the Decrease in the test with Mus musculus [1] and in the test with Mus musculus [2] were less than -15% and -22%, respectively. The like results for `CC(C)(C)c1ccc(CC2=NOS(=O)N2)cc1` (stereo not given) were, in that order, less than -15% and less than 15%. With `O=S1NC(Cc2cc3cc(Cl)ccc3s2)=NO1` (stereo not given), the Decrease in the test with Mus musculus [1] is recorded as less than -15%; in the test with Mus musculus [2], -24%. The like results for `O=S1NC(Cc2c[nH]c3ccccc23)=NO1` (stereo not given) were, in that order, less than -15% and -22%. Take `O=S1NC(Cc2cc3cc(F)ccc3o2)=NO1` (stereo not given): the Decrease in the test on Mus musculus [1] was less than -15%; in the test with Mus musculus [2], -25%. The like results for `O=S1NC(Cc2cc3ccc(F)cc3o2)=NO1` (stereo not given) were, in that order, less than -15% and -18%. As for `O=S1NC(Cc2ccc(OCc3ccccc3)cc2)=NO1` (stereo not given), the Decrease in the test with Mus musculus [2] is recorded as less than -15%. Take `O=S1NC(Cc2ccc(-c3ccccc3)cc2)=NO1` (stereo not given): the Decrease in the test with Mus musculus [1] was less than -15%; in the test on Mus musculus [2], less than 15%.

`O=S1NC(Cc2coc3ccccc23)=NO1` (stereo not given): the Decrease is given as less than -15% in the test on Mus musculus [1] and -28% in the test with Mus musculus [2]. The like results for `O=S1NC(Cc2ccc3c(c2)CCCC3)=NO1` (stereo not given) were, in that order, less than -15% and less than 15%. With `O=S1NC(CC2CCc3ccccc32)=NO1` (stereo not given), the Decrease in the test with Mus musculus [1] was less than -15%; with Mus musculus [2], less than 15%. The like results for `O=S1NC(Cc2cc3cc(Cl)ccc3o2)=NO1` (stereo not given) were, in that order, less than -15% and -23%.

In the case of `O=S1NC(Cc2c[nH]c3ccc(Br)cc23)=NO1` (stereo not given), the figures for the Decrease in the test on Mus musculus [1] and in the test with Mus musculus [2] were -22% and -30%, respectively.

As for `O=S1NC(Cc2coc3c(Cl)cccc23)=NO1` (stereo not given), the values for the Decrease in the test on Mus musculus [1] and in the test with Mus musculus [2] were -26% and -54%, respectively. The corresponding values for `O=S1NC(Cc2coc3ccc(Br)cc23)=NO1` (stereo not given) are less than -15% and less than 15%. The corresponding values for `O=S1NC(Cc2coc3c(Cl)cc(Cl)cc23)=NO1` (stereo not given) are less than -15% and -29%. With `O=S1NC(Cc2ccc3c(c2)CCC3)=NO1` (stereo not given), the results for the Decrease in the test with Mus musculus [1] and in the test on Mus musculus [2] were less than -15% and less than 15%, respectively. The corresponding values for `O=S1NC(Cc2cc3ccccc3o2)=NO1` (stereo not given) are less than -15% and less than 15%. The corresponding values for `O=S1NC(Cc2cc3cc(F)ccc3s2)=NO1` (stereo not given) are less than -15% and less than 15%.

For `O=S1NC(Cc2csc3ccccc23)=NO1` (stereo not given), the Decrease is reported as less than -15% in the test with Mus musculus [1] and -30% in the test on Mus musculus [2]. The like results for `O=S1NC(Cc2cc3cc(Br)ccc3s2)=NO1` (stereo not given) were, in that order, -20% and -29%. For the compound `Cc1ccc(CC2=NOS(=O)N2)cc1C` (stereo not given), the results for the Decrease in the test on Mus musculus [1] and in the test on Mus musculus [2] were less than -15% and less than 15%, respectively. For `O=S1NC(Cc2coc3cc(Cl)ccc23)=NO1` (stereo not given), the Decrease with Mus musculus [1] was less than -15%; with Mus musculus [2] it was -22%. `O=S1NC(Cc2coc3ccc(Cl)cc23)=NO1` (stereo not given): the Decrease in the test with Mus musculus [1] is listed as less than -15%. `O=S1NC(Cc2ccc(Br)cc2F)=NO1` (stereo not given): the Decrease in the test with Mus musculus [1] is listed as -17%; with Mus musculus [2] it was -28%.
